Measurements as given in ChEMBL document CHEMBL4406852, “Combating fluconazole-resistant fungi with novel β-azole-phenylacetone derivatives” (Eur J Med Chem, 2019).
Converted amounts (≈) assume the structure as drawn.

Columns and labels:
Format in all cases: functional
Candida albicans [1] = assay: Antifungal activity against fluconazole-resistant Candida albicans 17 assessed as reduction in fungal growth incubated for 24 hrs by serial dilution method; details: Candida albicans, 17, 24 h
Procedure, shortened: (§1)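 Fluconazole-resistant C. albicans clinical isolates (17# and CaR from AIDS patients; 632, 901, 904 from clinic) tested by CLSI broth dilution MIC in RPMI 1640 buffered to pH 7.0 with MOPS. Compounds dissolved in DMSO, serially diluted to final 0.03–16 or 0.125–64 μg/mL; inoculum 1–5 × 10^3 CFU/mL; 35 °C, 24 h. MIC = lowest concentration inhibiting visible growth; fluconazole and itraconazole as controls.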

Candida albicans [2] = assay: Antifungal activity against Candida albicans SC5314 assessed as reduction in fungal growth incubated for 24 hrs by serial dilution method; details: SC5314, 24 h
Procedure, shortened: (§2)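 MIC by CLSI broth microdilution in RPMI 1640 buffered to pH 7.0 with MOPS. Compounds dissolved in DMSO and serially diluted to final 0.03–16 or 0.125–64 µg/mL. Inoculum 1–5 × 10^3 CFU/mL. Incubation 35 °C, 24 h. Drug-free growth and fungus-free blank controls. MIC is the lowest concentration preventing visible growth.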

Candida albicans [3] = assay: Antifungal activity against fluconazole-resistant Candida albicans 904 assessed as reduction in fungal growth incubated for 24 hrs by serial dilution method; details: Candida albicans, 904, 24 h; procedure, shortened: as §1
Candida albicans [4] = assay: Antifungal activity against fluconazole-resistant Candida albicans 901 assessed as reduction in fungal growth incubated for 24 hrs by serial dilution method; details: Candida albicans, 901, 24 h; procedure, shortened: as §1
Candida parapsilosis = assay: Antifungal activity against Candida parapsilosis GIM 2.190 assessed as reduction in fungal growth incubated for 24 hrs by serial dilution method; details: Lodderomyces parapsilosis, GIM 2.190, 24 h; procedure, shortened: as §2
Candida albicans [5] = assay: Antifungal activity against fluconazole-resistant Candida albicans CaR assessed as reduction in fungal growth incubated for 24 hrs by serial dilution method; procedure, shortened: as §1
Candida albicans [6] = assay: Antifungal activity against Candida albicans GIM 2.194 assessed as reduction in fungal growth incubated for 24 hrs by serial dilution method; details: GIM 2.194, 24 h; procedure, shortened: as §2
Candida albicans [7] = assay: Antifungal activity against fluconazole-resistant Candida albicans 632 assessed as reduction in fungal growth incubated for 24 hrs by serial dilution method; details: Candida albicans, 632, 24 h; procedure, shortened: as §1
Nakaseomyces glabratus = assay: Antifungal activity against Candida glabrata assessed as reduction in fungal growth incubated for 24 hrs by serial dilution method; procedure, shortened: as §2
Candida tropicalis = assay: Antifungal activity against Candida tropicalis GIM 2.183 assessed as reduction in fungal growth incubated for 24 hrs by serial dilution method; details: GIM 2.183, 24 h; procedure, shortened: as §2

Compound	MIC (Candida albicans [1]) [µg/mL]	MIC (Candida albicans [2]) [µg/mL]	MIC (Candida albicans [3]) [µg/mL]	MIC (Candida albicans [4]) [µg/mL]	MIC (Candida parapsilosis) [µg/mL]	MIC (Candida albicans [5]) [µg/mL]	MIC (Candida albicans [6]) [µg/mL]	MIC (Candida albicans [7]) [µg/mL]	MIC (Nakaseomyces glabratus) [µg/mL]	MIC (Candida tropicalis) [µg/mL]
O=C(NC(Cn1ccnc1)C(=O)c1cccc(F)c1)c1ccc(-c2ccccc2)cc1F (stereo not drawn)	4 (≈ 9.27 µM)	0.125 (≈ 0.29 µM)	32 (≈ 74.2 µM)	2 (≈ 4.64 µM)	0.5 (≈ 1.16 µM)	2 (≈ 4.64 µM)	0.5 (≈ 1.16 µM)	> 64	2 (≈ 4.64 µM)	0.5 (≈ 1.16 µM)
O=C(NC(Cn1ccnc1)C(=O)c1ccccc1)c1ccc(-c2ccccc2F)cc1 (stereo not drawn)		0.5 (≈ 1.21 µM)			2 (≈ 4.84 µM)		1 (≈ 2.42 µM)		1 (≈ 2.42 µM)	0.25 (≈ 0.605 µM)
O=C(NC(Cn1ccnc1)C(=O)c1ccc(Cl)cc1)c1ccc(-c2ccccc2)cc1F (stereo not drawn)	> 64	0.06 (≈ 0.134 µM)	32 (≈ 71.4 µM)	> 64	0.125 (≈ 0.279 µM)	> 64	0.5 (≈ 1.12 µM)	> 64	0.25 (≈ 0.558 µM)	0.06 (≈ 0.134 µM)
O=C(NC(Cn1ccnc1)C(=O)c1cccc(Cl)c1)c1ccc(-c2ccccc2)c(F)c1 (stereo not drawn)	> 64	0.06 (≈ 0.134 µM)	4 (≈ 8.93 µM)	4 (≈ 8.93 µM)	0.5 (≈ 1.12 µM)	> 64	0.125 (≈ 0.279 µM)	4 (≈ 8.93 µM)	0.25 (≈ 0.558 µM)	0.125 (≈ 0.279 µM)
O=C(NC(Cn1ccnc1)C(=O)c1ccccc1)c1ccc(-c2ccccc2)c(Cl)c1 (stereo not drawn)		> 16			> 64		> 16		> 64	> 16
O=C(NC(Cn1ccnc1)C(=O)c1cccc(F)c1)c1ccc(-c2ccccc2)c(F)c1 (stereo not drawn)	> 64	0.125 (≈ 0.29 µM)	0.5 (≈ 1.16 µM)	0.25 (≈ 0.579 µM)	1 (≈ 2.32 µM)	> 64	0.25 (≈ 0.579 µM)	1 (≈ 2.32 µM)	2 (≈ 4.64 µM)	1 (≈ 2.32 µM)
Cc1cc(C(=O)NC(Cn2ccnc2)C(=O)c2ccccc2)ccc1-c1ccccc1 (stereo not drawn)		> 16			> 64		> 16		> 64	> 16
Cc1cc(-c2ccccc2)ccc1C(=O)NC(Cn1ccnc1)C(=O)c1ccccc1 (stereo not drawn)		> 16			> 64		> 16		> 64	> 16
O=C(NC(Cn1ccnc1)C(=O)c1ccc(F)cc1)c1ccc(-c2ccccc2)cc1 (stereo not drawn)	> 64	0.06 (≈ 0.145 µM)	2 (≈ 4.84 µM)	1 (≈ 2.42 µM)	0.25 (≈ 0.605 µM)	> 64	0.25 (≈ 0.605 µM)	2 (≈ 4.84 µM)	0.5 (≈ 1.21 µM)	0.25 (≈ 0.605 µM)
O=C(NC(Cn1ccnc1)C(=O)c1ccccc1)c1ccc(-c2ccccc2)cc1F (stereo not drawn)	2 (≈ 4.84 µM)	0.125 (≈ 0.302 µM)	8 (≈ 19.3 µM)	> 64	0.125 (≈ 0.302 µM)	4 (≈ 9.67 µM)	0.25 (≈ 0.605 µM)	32 (≈ 77.4 µM)	0.5 (≈ 1.21 µM)	0.06 (≈ 0.145 µM)
O=C(NC(Cn1ccnc1)C(=O)c1ccc(Cl)cc1)c1ccc(-c2ccccc2)c(F)c1 (stereo not drawn)	> 64	0.06 (≈ 0.134 µM)	> 64	> 64	1 (≈ 2.23 µM)	> 64	0.5 (≈ 1.12 µM)	> 64	0.5 (≈ 1.12 µM)	0.06 (≈ 0.134 µM)
Cc1cccc(-c2ccc(C(=O)NC(Cn3ccnc3)C(=O)c3ccccc3)cc2)c1 (stereo not drawn)		> 16			> 64		> 16		> 64	> 16
O=C(NC(Cn1ccnc1)C(=O)c1ccccc1)c1ccc(-c2cccc(F)c2)cc1 (stereo not drawn)		0.25 (≈ 0.605 µM)			1 (≈ 2.42 µM)		0.5 (≈ 1.21 µM)		> 64	0.125 (≈ 0.302 µM)
Cc1ccc(C(=O)C(Cn2ccnc2)NC(=O)c2ccc(-c3ccccc3)cc2)cc1 (stereo not drawn)	> 64	0.06 (≈ 0.147 µM)	32 (≈ 78.1 µM)	16 (≈ 39.1 µM)	0.5 (≈ 1.22 µM)	> 64	0.125 (≈ 0.305 µM)	> 64	0.25 (≈ 0.611 µM)	0.03 (≈ 0.0733 µM)
O=C(NC(Cn1cncn1)C(=O)c1ccccc1)c1ccc(-c2ccccc2)cc1 (stereo not drawn)		0.25 (≈ 0.631 µM)					2 (≈ 5.04 µM)			1 (≈ 2.52 µM)
Cc1ccc(-c2ccc(C(=O)NC(Cn3ccnc3)C(=O)c3ccccc3)cc2)cc1 (stereo not drawn)		2 (≈ 4.88 µM)			> 64		> 16		> 64	> 16
O=C(NC(Cn1ccnc1)C(=O)c1cccc(F)c1)c1ccc(-c2ccccc2)cc1 (stereo not drawn)	> 64	0.06 (≈ 0.145 µM)	0.5 (≈ 1.21 µM)	0.25 (≈ 0.605 µM)	0.5 (≈ 1.21 µM)	> 64	0.125 (≈ 0.302 µM)	1 (≈ 2.42 µM)	1 (≈ 2.42 µM)	0.25 (≈ 0.605 µM)
O=C(NC(Cn1ccnc1)C(=O)c1ccccc1F)c1ccc(-c2ccccc2)cc1F (stereo not drawn)	8 (≈ 18.5 µM)	0.5 (≈ 1.16 µM)	2 (≈ 4.64 µM)	> 64	1 (≈ 2.32 µM)	4 (≈ 9.27 µM)	1 (≈ 2.32 µM)	8 (≈ 18.5 µM)	> 64	1 (≈ 2.32 µM)
O=C(NC(Cn1ccnc1)C(=O)c1ccc(Cl)cc1)c1ccc(-c2ccccc2)cc1 (stereo not drawn)	> 64	0.06 (≈ 0.14 µM)	2 (≈ 4.65 µM)	2 (≈ 4.65 µM)	0.25 (≈ 0.582 µM)	> 64	0.125 (≈ 0.291 µM)	4 (≈ 9.3 µM)	0.5 (≈ 1.16 µM)	0.06 (≈ 0.14 µM)
O=C(NC(Cn1ccnc1)C(=O)c1ccccc1)c1ccc(-c2ccc(Cl)cc2)cc1 (stereo not drawn)		0.5 (≈ 1.16 µM)			> 64		> 16		> 64	> 16
O=C(NC(Cn1ccnc1)C(=O)c1cccc(Cl)c1)c1ccc(-c2ccccc2)cc1F (stereo not drawn)	> 64	0.06 (≈ 0.134 µM)	> 64	> 64	0.125 (≈ 0.279 µM)	> 64	0.125 (≈ 0.279 µM)	> 64	0.25 (≈ 0.558 µM)	0.03 (≈ 0.067 µM)
O=C(NC(Cn1ccnc1)C(=O)c1ccccc1)c1ccc(-c2ccccc2)cc1Cl (stereo not drawn)		8 (≈ 18.6 µM)			> 64		> 16		> 64	> 16
Cc1ccccc1-c1ccc(C(=O)NC(Cn2ccnc2)C(=O)c2ccccc2)cc1 (stereo not drawn)		> 16			> 64		> 16		> 64	> 16
O=C(NC(Cn1ccnc1)C(=O)c1ccc(F)cc1)c1ccc(-c2ccccc2)c(F)c1 (stereo not drawn)	> 64	0.06 (≈ 0.139 µM)	4 (≈ 9.27 µM)	> 64	0.25 (≈ 0.579 µM)	> 64	0.25 (≈ 0.579 µM)	4 (≈ 9.27 µM)	0.5 (≈ 1.16 µM)	0.25 (≈ 0.579 µM)
O=C(NC(Cn1ccnc1)C(=O)c1ccccc1)c1ccc(-c2ccccc2Cl)cc1 (stereo not drawn)		2 (≈ 4.65 µM)			> 64		> 16		4 (≈ 9.3 µM)	> 16
O=C(NC(Cn1ccnc1)C(=O)c1ccccc1)c1ccc(-c2ccccc2)c(F)c1 (stereo not drawn)	> 64	0.06 (≈ 0.145 µM)	2 (≈ 4.84 µM)	0.25 (≈ 0.605 µM)	0.125 (≈ 0.302 µM)	> 64	0.125 (≈ 0.302 µM)	2 (≈ 4.84 µM)	0.25 (≈ 0.605 µM)	0.06 (≈ 0.145 µM)
O=C(NC(Cn1ccnc1)C(=O)c1ccccc1)c1ccc(-c2ccc(F)cc2)cc1 (stereo not drawn)		4 (≈ 9.67 µM)			> 64		> 16		> 64	8 (≈ 19.3 µM)
O=C(NC(Cn1ccnc1)C(=O)c1ccccc1F)c1ccc(-c2ccccc2)c(F)c1 (stereo not drawn)	> 64	0.5 (≈ 1.16 µM)	0.25 (≈ 0.579 µM)	0.25 (≈ 0.579 µM)	2 (≈ 4.64 µM)	> 64	0.5 (≈ 1.16 µM)	1 (≈ 2.32 µM)	> 64	4 (≈ 9.27 µM)
